The source of these data is ChEMBL document CHEMBL1155163, “Deoxyribonucleoside kinases activate nucleoside antibiotics in severely pathogenic bacteria” (Antimicrob Agents Chemother, 2007).

Data set [1] deals with Staphylococcus aureus. The data set can be described thus: Antimicrobial activity against Staphylococcus aureus CCM 885 after 20 hrs. Particulars: CCM 885, 20 h. The format is functional. Summed up: (§1)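 Organisms taken from overnight Columbia blood agar, adjusted to McFarland 0.5 in 0.9% NaCl, diluted a further 10-fold, then spotted on Mueller-Hinton agar containing graded nucleoside analog concentrations. Incubated 20 h at 37°C. MIC is the lowest concentration fully inhibiting growth, judged visually.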

Data set [2] concerns Streptococcus sp. Briefly: Antimicrobial activity against Streptococcus sp. 07706-1 after 20 hrs. The format is functional. Summed up: as §1
Data set [3] relates to Streptococcus sp. Briefly: Antimicrobial activity against Streptococcus sp. 07686-2 after 20 hrs. Format: functional. The method in brief: as §1
Data set [4] relates to Escherichia coli. Briefly: Antimicrobial activity against Escherichia coli ATCC 25922 after 20 hrs. Particulars: ATCC 25922, 20 h. Format: functional. The method in brief:
as §1

Data set [5] has as its system Staphylococcus aureus. The data set can be described thus: Antimicrobial activity against Staphylococcus aureus ATCC 29213 after 20 hrs. To be noted: ATCC 29213, 20 h. Format: functional. The method in brief:
as §1

Data set [6] has as its system Streptococcus sp. Briefly: Antimicrobial activity against Streptococcus sp. 07941-1 after 20 hrs. Format: functional. The method in brief: as §1
Data set [7] relates to Escherichia coli. Briefly: Antibacterial activity against […] kinase-deficient Escherichia coli KY895 expressing Streptococcus pyogenes recombinant thymidine kinase. Format: functional.
In data set [8] the test system is Escherichia coli. The data set can be described thus: Antibacterial activity against […] kinase-deficient Escherichia coli KY895 expressing Staphylococcus aureus recombinant deoxyadenosine kinase. Format: functional.
The test system of data set [9] is Streptococcus pyogenes. Briefly: Antibacterial activity against exponentially growing Streptococcus pyogenes AP1 at 0.2 ug/ml after 3 hrs by viable count susceptibility assay. Format: functional, organism-based. Summed up: (§2)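 Cells grown overnight in Todd-Hewitt broth at 37°C with 5% CO2, subcultured to OD620 0.4, washed twice and diluted 1,000-fold in 10 mM Tris-HCl pH 7.5, 5 mM glucose, 10% Todd-Hewitt. Stopped with ice-cold buffer; duplicate plating on Todd-Hewitt agar for viable counts.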

Data set [10] concerns Staphylococcus aureus. The data set can be described thus: Antibacterial activity against exponentially growing Staphylococcus aureus ATCC 29213 at 0.002 ug/ml after 3 hrs by viable count susceptibility assay. The format is functional, organism-based. The method in brief:
as §2

Data set [11] deals with Streptococcus pyogenes. The data set can be described thus: Antimicrobial activity against Streptococcus pyogenes AP1 after 20 hrs. Format: functional. Particulars: AP1, 20 h. The method in brief: as §1
Data set [12] concerns Escherichia coli. The data set can be described thus: Antibacterial activity against […] kinase-deficient Escherichia coli KY895 expressing Staphylococcus aureus recombinant deoxyguanosine kinase. Format: functional, organism-based.
Data set [13] relates to Escherichia coli. Briefly: Antibacterial activity against […] kinase-deficient Escherichia coli KY895 expressing Streptococcus pyogenes recombinant deoxyadenosine kinase. Format: functional.
In data set [14] the test system is Streptococcus pyogenes. The data set can be described thus: Antibacterial activity against 1 x 10^7 CFU Streptococcus pyogenes AP1-infected BALB/c mouse assessed as survival at 100 ug, ip after 5 days. Format: functional. The method in brief:
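Adult female BALB/c mice (~20 g), six per group, given ip 1 x 10^7 CFU of mid-exponential S. pyogenes AP1 (OD620 0.5, washed, in PBS). 6 h later, ip 100 µg drug or 100 µl PBS. Survival followed at regular intervals. Survivors sacrificed at 5 days. Inoculum checked by blood-agar colony counts.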

In data set [15] the test system is Streptococcus pyogenes. Briefly: Antibacterial activity against 2.5 x 10^6 CFU Streptococcus pyogenes AP1-infected BALB/c mouse assessed as protection against bacterial dissemination in spleen at 100 ug, ip administered 6 hrs after bacterial infection and measured after 24 hrs postinfection. Format: functional, organism-based.
Data set [16] has as its system Escherichia coli. Briefly: Antibacterial activity against […] kinase-deficient Escherichia coli KY895 expressing Staphylococcus aureus recombinant thymidine kinase. Format: functional.
Substrate in data set [17]: Nc1nc(O)c2ncn([C@H]3C[C@H](O)[C@@H](CO)O3)c2n1
Briefly: Ratio of kcat to Km for Staphylococcus aureus CCM 885 recombinant deoxyguanosine kinase. Summed up:
(§3)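 Recombinant S. aureus kinase cut from a GST fusion (pGEX-2T, E. coli BL21) by thrombin. Initial velocities taken from four time samples in a DE-81 filter-paper assay with tritiated substrates at varied concentrations. Fits by nonlinear regression to Michaelis-Menten, or to the substrate-inhibition equation where needed.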

Substrate in data set [18]: Nc1nc(O)c2ncn([C@H]3C[C@H](O)[C@@H](CO)O3)c2n1
Briefly: Activity of Staphylococcus aureus CCM 885 recombinant deoxyguanosine kinase. Summed up: as §3

Substrate in data set [19]: Nc1ccn([C@H]2C[C@H](O)[C@@H](CO)O2)c(=O)n1
The data set can be described thus: (§4) Activity of Staphylococcus aureus CCM 885 recombinant deoxyadenosine kinase. The method in brief: as §3

Substrate in data set [20]: Nc1ccn([C@@H]2O[C@H](CO)[C@@H](O)C2(F)F)c(=O)n1
The description is as §4. The method in brief: as §3

Substrate in data set [21]: Nc1ncnc2c1ncn2[C@H]1C[C@H](O)[C@@H](CO)O1
The data set is described as §4. Summed up:
as §3

Substrate in data set [22]: Nc1ccn([C@H]2C[C@H](O)[C@@H](CO)O2)c(=O)n1
Briefly: (§5) Ratio of kcat to Km for Staphylococcus aureus CCM 885 recombinant deoxyadenosine kinase. The method in brief:
as §3

Substrate in data set [23]: Nc1ccn([C@@H]2O[C@H](CO)[C@@H](O)C2(F)F)c(=O)n1
The description is as §5. The method in brief:
as §3

Substrate in data set [24]: Nc1ncnc2c1ncn2[C@H]1C[C@H](O)[C@@H](CO)O1
The description is as §5. The method in brief:
as §3

Substrate in data set [25]: Cc1cn([C@H]2C[C@H](N=[N+]=[N-])[C@@H](CO)O2)c(=O)[nH]c1=O
Briefly: (§6) Ratio of kcat to Km for Staphylococcus aureus CCM 885 recombinant thymidine kinase. Summed up:
(§7)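 GST-fused SaTK expressed in E. coli BL21 (100 µM IPTG, 6 h at 25°C), purified on glutathione-Sepharose and cleaved from GST with thrombin. Initial velocities from four time samples, DE-81 filter-paper assay with tritium-labeled deoxyribonucleoside substrates at various concentrations. Michaelis-Menten nonlinear regression.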

Substrate in data set [26]: Cc1cn([C@H]2C[C@H](O)[C@@H](CO)O2)c(=O)[nH]c1=O
The description is as §6. Summed up: as §7

Substrate in data set [27]: Cc1cn([C@H]2C[C@H](N=[N+]=[N-])[C@@H](CO)O2)c(=O)[nH]c1=O
The data set can be described thus: (§8) Activity of Staphylococcus aureus CCM 885 recombinant thymidine kinase. The method in brief:
as §7

Substrate in data set [28]: Cc1cn([C@H]2C[C@H](O)[C@@H](CO)O2)c(=O)[nH]c1=O
Described as §8. Summed up:
as §7

≈ marks a conversion by molar mass, not a printed value. Calls of active or inactive are those of the source.

As usually defined, the MIC is the smallest concentration in the dilution series that meets the test's criterion for growth inhibition. Regarding `Nc1nc(Cl)nc2c1ncn2[C@H]1C[C@H](O)[C@@H](CO)O1` [CLADRIBINE], the MIC against Staphylococcus aureus [1] was > 100 µM; in the data set with Streptococcus sp. [2] it was 100 µM (≈ 28.6 µg/mL); in the data set on Streptococcus sp. [3] it was 100 µM (≈ 28.6 µg/mL); against Escherichia coli [4], > 100 µM; in the data set on Staphylococcus aureus [5], > 100 µM; in the data set with Streptococcus sp. [6] it was 100 µM (≈ 28.6 µg/mL).

As to `Nc1ccn([C@@H]2O[C@H](CO)[C@@H](O)[C@@H]2O)c(=O)n1` [CYTARABINE], the MIC with Staphylococcus aureus [1], with Streptococcus sp. [2], against Streptococcus sp. [3], against Escherichia coli [4], in the data set on Staphylococcus aureus [5] and in the data set on Streptococcus sp. [6] was > 1000 µM each time.

On to `CCc1cn([C@H]2C[C@H](O)[C@@H](CO)O2)c(=O)[nH]c1=O` [EDOXUDINE], for which the MIC with Staphylococcus aureus [1], against Streptococcus sp. [2], against Streptococcus sp. [3], against Escherichia coli [4], with Staphylococcus aureus [5] and in the data set with Streptococcus sp. [6] was > 316 µM throughout.

Regarding `O=c1[nH]c(=O)n([C@H]2C[C@H](O)[C@@H](CO)O2)cc1F` [FLOXURIDINE], the MIC against Staphylococcus aureus [1] came out at 0.00316 µM (≈ 0.000778 µg/mL); in the data set on Streptococcus sp. [2] it was 0.316 µM (≈ 0.0778 µg/mL); against Streptococcus sp. [3], 10 µM (≈ 2.46 µg/mL); against Escherichia coli [4], 1 µM (≈ 0.246 µg/mL); against Staphylococcus aureus [5], 0.01 µM (≈ 0.00246 µg/mL); in the data set with Streptococcus sp. [6] it was 0.1 µM (≈ 0.0246 µg/mL).

With `Nc1nc(F)nc2c1ncn2[C@@H]1O[C@H](CO)[C@@H](O)[C@@H]1O` [FLUDARABINE], the MIC against Staphylococcus aureus [1], with Streptococcus sp. [2], against Streptococcus sp. [3], with Escherichia coli [4], in the data set on Staphylococcus aureus [5] and in the data set on Streptococcus sp. [6] was > 100 µM each time.

For the molecule `Nc1ccn([C@@H]2O[C@H](CO)[C@@H](O)C2(F)F)c(=O)n1` [GEMCITABINE], the outcome in the data set on Escherichia coli [7], with Escherichia coli [12] and in the data set with Escherichia coli [16] was inactive. In addition, the MIC in the data set on Escherichia coli [8] is 0.001 µM; with Staphylococcus aureus [1], 0.1 µM (≈ 0.0263 µg/mL); against Streptococcus sp. [2], 0.0316 µM (≈ 0.00832 µg/mL); in the data set on Streptococcus sp. [3], 0.1 µM (≈ 0.0263 µg/mL); with Escherichia coli [4], > 1000 µM; in the data set on Streptococcus pyogenes [11], 0.1 µM (≈ 0.0263 µg/mL). Further, the MIC in the data set with Staphylococcus aureus [5] is 0.1 µM (≈ 0.0263 µg/mL); in the data set on Streptococcus sp. [6], 0.01 µM (≈ 0.00263 µg/mL); in the data set on Escherichia coli [13], 0.0316 µM. Further, the outcome in the data set on Streptococcus pyogenes [9], in the data set with Staphylococcus aureus [10] and in the data set on Streptococcus pyogenes [15] was Active. Moreover, in the data set with Streptococcus pyogenes [14], the Activity was 83%.

On to `Cc1cn([C@H]2C[C@H](N=[N+]=[N-])[C@@H](CO)O2)c(=O)[nH]c1=O` [ZIDOVUDINE], for which the MIC with Escherichia coli [7] was 0.01 µM; against Staphylococcus aureus [1], > 316 µM; with Streptococcus sp. [2], > 316 µM; against Streptococcus sp. [3], > 316 µM; in the data set with Escherichia coli [4], 10 µM (≈ 2.67 µg/mL); against Staphylococcus aureus [5], > 316 µM. For the same molecule, the MIC is 316 µM (≈ 84.4 µg/mL) against Streptococcus sp. [6] and 0.0316 µM in the data set with Escherichia coli [16]. Moreover, the outcome in the data set on Escherichia coli [8], with Escherichia coli [12] and in the data set with Escherichia coli [13] was inactive.

B1: Deoxyguanosine kinase (Staphylococcus aureus), Q0H0G8 (protein)
chain: MNKPFIAIEGPIGVGKSSLAHKLSQTLDFYEEKEIITENPFLSDFYEDISKWSFQTEMFFLCNRYKQFQDVTQLNQGVVSDYHIHKNKIFAKNTLSSVEFQKFSKIYDILTEDMIMPNMIIFLDADLDVLKSRIAKRNRSFEHQIEDEYLLKLKKDYREYYESLQSNGSNVVLIDTTSIDFLKNEQDYEDILHIILPMIGDITNE
What is called Km is the substrate concentration at which the rate is half of its maximum. The term kcat denotes the maximal rate divided by the concentration of active sites. Turning to B1, in [17], the kcat/Km amounted to 5.17 ×10⁵ /M/s. In data set [18], the Km was 1.1 µM, the Vmax was found to be 1.4 U/mg and the kcat is 0.57 s⁻¹.

B2: Deoxyadenosine kinase (Staphylococcus aureus), Q0H0H0 (protein)
chain: MNNYGIPQNAIITIAGTVGVGKSTLTQALADKLNFKTSFENVEHNPYLDKFYSDFERWSFHLQIYFLAERFKEQKRMFEYGGGFVQDRSIYEDVDIFAKMHEEEGTMSKEDFKTYSDLFNAMVMTPYFPKPDVMIYLECNYDEVIDRIIERGREMEINTDPEYWKKLFKRYDDWINSFNACPVVRININEYDIHKDPESLNPMINKIARIIQTYRQVDTR
For the molecule B2, the figures for the Michaelis constant (Km) in data set [19], in data set [20] and in [21] were 34.4 µM, 192 µM and 29.2 µM, respectively. Also, the Vmax in data set [19] was found to be 1.3 U/mg; in [20] it was 0.43 U/mg; in data set [21] it was 4.1 U/mg. In addition, the kcat turned out to be 0.56 s⁻¹ in [19], 0.19 s⁻¹ in data set [20] and 1.82 s⁻¹ in data set [21]. The kcat/Km is 1.62 ×10⁴ /M/s in data set [22], 9.81 ×10² /M/s in data set [23] and 6.22 ×10⁴ /M/s in [24].

B3: Thymidine kinase (Staphylococcus aureus), Q0H0G9 (protein)
chain: MYETYHSGWIECITGSMFSGKSEELIRRLRRGIYAKQKVVVFKPAIDDRYHKEKVVSHNGNAIEAINISKASEIMTHDLTNVDVIGIDEVQFFDDEIVSIVEKLSADGHRVIVAGLDMDFRGEPFEPMPKLMAVSEQVTKLQAVCAVCGSSSSRTQRLINGKPAKIDDPIILVGANESYEPRCRAHHIVAPSDNNKEEL
On to B3, for which the kcat/Km is 1.29 ×10⁵ /M/s in [25] and 1.6 ×10⁵ /M/s in data set [26]. In addition, the figures for the Km in data set [27] and in data set [28] were 11.6 µM and 2.8 µM, respectively. Further, the Vmax in data set [27] came out at 4 U/mg; in [28], 1.2 U/mg. The values for the kcat in data set [27] and in data set [28] were 1.48 s⁻¹ and 0.44 s⁻¹, respectively.
